A selection: hits, their analogues and other compounds. The true share with any hit is near 10%.
PMI act – phosphomannose isomerase (human) activation; purified human PMI, coupled resazurin fluorescence, 20 min; active compounds read high; 1 = vehicle control, 0 substrate-free wells; activation factor at 20 µM; P34949; 190,000 compounds, 0.005% hits;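 active = activation factor of 2 or more at 20 µM, relative to plate controls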
Target sequence (P34949 whole entry, looked up): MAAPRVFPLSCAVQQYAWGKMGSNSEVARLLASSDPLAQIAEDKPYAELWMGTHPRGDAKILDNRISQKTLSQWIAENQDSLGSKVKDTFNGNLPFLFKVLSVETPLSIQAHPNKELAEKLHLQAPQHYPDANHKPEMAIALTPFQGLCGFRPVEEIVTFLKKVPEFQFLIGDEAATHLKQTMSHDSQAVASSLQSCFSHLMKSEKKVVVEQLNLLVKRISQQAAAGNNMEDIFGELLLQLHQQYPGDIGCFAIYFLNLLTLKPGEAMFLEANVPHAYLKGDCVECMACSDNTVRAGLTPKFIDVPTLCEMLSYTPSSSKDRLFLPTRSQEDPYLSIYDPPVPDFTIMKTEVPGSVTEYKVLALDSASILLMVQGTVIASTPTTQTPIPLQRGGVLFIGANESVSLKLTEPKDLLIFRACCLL
PMI act satM6P – PMI (human) activation, high substrate; coupled PMI enzyme assay, resazurin fluorescence, 20 min; active compounds read high; 1 = untreated enzyme, 0 = substrate-free blank; P34949; activation factor at 20 µM; AID 1216; 190,000 compounds, 0.34% hits;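 active = activation factor of 2 or more at 20 µM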
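Material: human phosphomannose isomerase with PGI, G6PDH, diaphorase coupling enzymes. Quantity: 15 ng/mL PMI. Medium: HEPES pH 7.4 buffer with MgCl2 and Tween-20. Reagent: Near-saturating mannose-6-phosphate, 1.0 mM. Compound: 20 µM single dose. Times: enzyme reaction with compound 20 min at room temperature. Detection: resorufin fluorescence at Ex 544/Em 590 nm.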
WT yeast gro inh – growth inhibition of WT yeast, mitochondrial fusion screen. inhibition, % at 10 µM. mitochondrial fusion phenotypic screen, WT strain. AID 1362. 190,000 compounds, 2.1% hits; in the data active = inhibition above about 58%; tested in S. cerevisiae
Diaphorase act – counter-screen for diaphorase-based assays: diaphorase activators and chemical reducers; Diaphorase/resazurin coupled assay, resorufin fluorescence, 16 min; active compounds read high; 1 = vehicle wells, 0 = NADH-free wells; activation factor at 20 µM; 190,000 compounds, 0.005% hits;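 active = diaphorase activity raised at least twofold by the compound at 20 µM; inactive = activation factor below 2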
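System – purified diaphorase enzyme from Clostridium kluyveri · Input – enzyme 0.07 U/mL final · Also added – final NADH 0.114 mM, resazurin 0.1 mM · Measured by – fluorescence of resorufin, 544 nm excitation, 590 nm emission · Timing – 16 min enzyme reaction, ambient temperature · Measure – resorufin increase flagging diaphorase activators or reducers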
Lmaj promast – inhibitors of Leishmania major promastigote growth; Leishmania major promastigotes, resazurin fluorescence viability; inhibition, % at 10 µM; 200,000 compounds, 9% hits; AID 1063; in the data active = inhibition above about 50%;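 note: promastigotes grown with compound for 44 hours at 28 °C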
* hit, by the source's call; . = no result shown.

SMILES	PMI act	PMI act satM6P	WT yeast gro inh	Diaphorase act	Lmaj promast
O=C(O)/C=C/C(=O)c1ccc2c(c1)NC(=O)CO2	0.4	1	-3.5	0.9	-2.3
Cc1cc2cc(C(c3nnnn3Cc3ccccc3)N3CCc4ccccc43)c(=O)[nH]c2cc1C (centres undefined)	0.6	0.8	-1.6	0.6	99.1*
O=S(=O)(Nc1ccc(N2CCCCC2)cc1)c1ccc(F)c(F)c1	0.7	0.8	-7.9	0.7	67.2*
COc1ccc(/C=C/C(=O)OCC(=O)Nc2cc(C(F)(F)F)ccc2Cl)cc1	1	1	-6.4	1	-4.6
CCOC(=O)C1=C(Cc2ccc(F)cc2)C(=O)c2ccccc2C1=O	1.2	1.4	15.9	0.7	48.4
CCCCN(C(=O)CN1CCOCC1)c1c(N)n(CC(C)C)c(=O)[nH]c1=O	0.9	0.9	-8.1	0.9	-6.1
CN(C)CCNc1ncnc2c1sc1nc(N3CCOCC3)c3c(c12)CC(C)(C)SC3	0.9	0.9	23.8	0.9	100.6*
CC(C)c1cccc(C(C)C)c1NC(=O)CCl	1.1	0.9	6.3	0.9	17.1
CCOC(=O)CSc1nc2c(sc3ccc([N+](=O)[O-])cc32)c(=O)n1Cc1ccco1	0.9	0.9	-3.7	0.8	5.5
COC(=O)c1ccccc1NC(=O)COc1ccc(S(=O)(=O)NC(C)C)cc1	0.8	0.8	-15.0	0.8	-3.4
COc1ccc(N=Nc2nc3cc(Br)c(Br)cc3n2C)c(OC)c1	1.6	2.1*	61.1*	0.9	33.8
CCOC(=O)Cc1nnc(NC(=O)CSc2nnc3c(n2)[nH]c2ccccc23)s1	1.1	1	0.0	0.9	-0.9
Cc1cc(NCCCn2ccnc2)n2ncc(-c3ccc(Cl)cc3)c2n1	0.9	0.9	63.9*	1.2	99.9*
CCOCCCNCC(=O)N1CCN(S(=O)(=O)c2ccc(C)cc2)CC1	0.9	0.9	17.3	0.8	88.2*
COC(=O)c1cccc(Nc2ncnc3ccc(C)cc23)c1	1	0.9	22.4	0.9	50.7*
CCCOc1ccc(CSc2nnc(CCC)n2N)cc1	0.9	0.9	-9.5	0.8	0.7
CC1CN(C(=O)C2(C)CC2(Br)Br)CC(C)O1 (centres undefined)	0.9	1	0.2	1	-4.6
Cc1cc(=O)[nH]c(N/N=C/c2c(C)nn(-c3ccccc3)c2C)n1	1	1.1	-4.5	1	1.8
Cc1sc(NC(=O)COc2ccccc2)c(C#N)c1-c1ccccc1	1	1.1	17.8	0.8	56.5*
COc1ccc(C2NC(=S)NC(O)(C(F)(F)F)C2C(=O)c2cccs2)cc1 (centres undefined)	0.9	1.1	1.0	1	-2.8
C=C(C)CN1CCN(S(=O)(=O)c2ccc(C)c(N(C)S(=O)(=O)c3ccc(C)cc3)c2C)CC1	0.9	0.9	24.0	1	98.3*
NS(=O)(=O)c1ccc(N/N=C/c2ccccc2Br)cc1	1	1	-12.4	0.9	-3.7
Cc1ccc(S(=O)(=O)N(C)Cc2ccc(C(=O)N/N=C/c3ccc(OC(F)F)cc3OC(F)F)cc2)cc1	0.8	0.9	-2.9	0.9	55.1*
Cc1onc(-c2ccccc2)c1C(=O)Nc1cc(C(F)(F)F)ccc1N1CCOCC1	0.8	0.8	7.3	0.6	23.7
O=C(NCC1COc2ccccc2O1)c1ccc(NC(=O)C(c2ccccc2)c2ccccc2)cc1 (centres undefined)	1	0.9	-8.8	0.8	91.9*
SMILES	PMI act	PMI act satM6P	WT yeast gro inh	Diaphorase act	Lmaj promast
COc1ccc(-c2[nH]c(-c3ccccc3)nc2SCC(=O)Nc2nccs2)cc1	0.9	0.9	-0.3	0.9	41.5
CC1=C(CCN2CCN(C3CCCC3)C(CCO)C2)C(C)(C)CCC1 (centres undefined)	0.8	0.9	12.6	1	82.8*
CCc1ccccc1NC(=S)N(CCN1CCCCC1)Cc1ccco1	1	1	-3.7	0.8	8.3
O=C(CSc1ncn[nH]1)Nc1ccc(Cl)c(Cl)c1	0.9	0.9	20.8	0.8	9.5
CN(C)CCC(=O)c1ccc2c(c1)OCO2	0.7	0.7	1.2	1	98.5*
COCc1cc(C)nc(N/N=C/c2ccc(Cl)c(Cl)c2)c1C#N	1	1.1	2.8	1.1	85.3*
Cc1cccc(-n2nc(C(=O)c3ccco3)cc(-c3nc4ccccc4[nH]3)c2=N)c1	1.1	1	-15.1	1	100.1*
CN(CC(O)COCc1ccc2c(c1)OCO2)C1CCCCC1 (centres undefined)	1	1	-9.7	0.9	-4.4
COC(=O)c1ccc(/C=C/C(=O)c2cccc(OC)c2)cc1	0.8	0.9	13.9	0.8	4.8
Cc1ccc(-c2ccc(/C=C/C(=O)c3ccccc3)o2)cc1	0.9	1	-0.9	0.8	89.3*
CSc1ccc(CN2CCC(C(=O)NCc3ccc(C)cc3)CC2)cc1	1	1	13.7	0.8	92.1*
CCOc1ncccc1C(=O)OCC(=O)N(CC(C)C)C1CCS(=O)(=O)C1 (centres undefined)	1.1	0.9	4.0	0.9	-1.8
CCOc1ccc2[nH]c(=O)c(CN(CCO)C(c3nnnn3C3CCCCC3)C(C)C)cc2c1 (centres undefined)	1.5	1.5	-0.1	0.9	68.6*
COc1ccc2c(c1)SCCC2=O	0.9	1	-2.8	0.8	-8.3
COc1ccc(Sc2cc(C(F)(F)F)nc(-c3ccccn3)n2)cc1	0.9	0.9	62.2*	0.9	12.6
O=C(NCCOc1ccccc1)c1ccccc1[N+](=O)[O-]	1	1	0.1	1	-4.8
CC(C)CCNC(=O)Cc1csc(-c2ccccc2)n1	1	0.8	-12.1	0.9	4.0
CCCCN(C)C(=O)C1CCN(Cc2ccc(OCc3ccccc3)cc2)CC1	1.1	1.2	-3.8	1	61.3*
CCOc1ccc(OCC)c(-c2c(=O)n(OCc3ccccc3Br)c3ccccc3[n+]2[O-])c1	0.9	0.9	10.9	0.9	71.3*
Cc1ccc(-c2cc3c(N=O)c4ccccc4c-3n[nH]2)cc1	1	1	64.0*	0.8	40.5
COc1ccccc1-c1nnc(Sc2nc([N+](=O)[O-])nn2C)o1	1	1	-16.3	0.9	96.8*
Cc1cc(C)c(S(=O)(=O)N2CCCOC2CNC(=O)C(=O)NCCCn2ccnc2)c(C)c1 (centres undefined)	1	1	-10.4	1	54.4*
C/C(=N\N=C(N)N)c1cccc(Cl)c1	0.9	0.9	11.2	0.9	9.2
O=C(Nc1nc2ccc(F)cc2s1)C1CCN(S(=O)(=O)c2cc([N+](=O)[O-])ccc2Cl)CC1	1.1	0.9	-12.0	0.8	98.8*
CCN1CCN(c2cc(C)c3cc(NC(=S)N(CC)CC)ccc3n2)CC1	1	0.7	8.0	1.2	7.4
Cc1nc2scc(-c3ccc(C(C)(C)C)cc3)c2c(=O)n1N	1.1	1.1	-9.4	1	-1.6
Cc1sc2nc(-c3ccccn3)[nH]c(=O)c2c1-c1ccccc1	0.7	1.1	55.9	1	99.4*
Cc1ccc2[nH]c(=O)c(C(c3nnnn3Cc3ccccc3)N3CCc4ccccc43)cc2c1 (centres undefined)	0.8	1	2.6	0.5	74.0*

Assay outcomes (PubChem)
